Each structure is given as a SMILES string.

The values that follow come from ChEMBL document CHEMBL4715754, “Slowing down fat digestion and absorption by an oxadiazolone inhibitor targeting selectively gastric lipolysis” (2016).

In assay [1] the target is T1, Pancreatic triacylglycerol lipase (Sus scrofa) (UniProt P00591).
T1 sequence (whole entry): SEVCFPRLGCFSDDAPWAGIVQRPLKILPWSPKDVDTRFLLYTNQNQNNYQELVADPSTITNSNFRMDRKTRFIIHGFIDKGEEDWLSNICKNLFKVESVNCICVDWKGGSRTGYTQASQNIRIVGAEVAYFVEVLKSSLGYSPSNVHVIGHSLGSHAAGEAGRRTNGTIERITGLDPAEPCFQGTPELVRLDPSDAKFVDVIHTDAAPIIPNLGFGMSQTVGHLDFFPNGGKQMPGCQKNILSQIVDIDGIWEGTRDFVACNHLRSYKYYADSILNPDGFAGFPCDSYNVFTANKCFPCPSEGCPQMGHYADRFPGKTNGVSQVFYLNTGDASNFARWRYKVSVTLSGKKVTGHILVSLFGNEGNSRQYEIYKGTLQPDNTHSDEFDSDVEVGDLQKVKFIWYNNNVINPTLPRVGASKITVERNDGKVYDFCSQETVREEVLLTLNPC
Description: Inhibition of porcine pancreatic lipase preincubated for 30 mins at 25 degreeC. Put shortly:
(§1)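 Pancreatic lipase from human pancreatic juice (54 µg/mL HPL stock) or porcine pancreatic extract (32 µg/mL PPL stock) was held in 10 mM MES pH 7.0, 150 mM NaCl. It was pre-incubated with inhibitor from DMSO stock for 30 min at 25 °C with 4 mM NaTDC at varied molar excess. Residual activity was read by pH-stat on tributyrin at 37 °C, pH 8.0, with 2 mM CaCl₂ and 4 mM NaTDC. x_I50 was taken from residual activity; DMSO-only controls were run.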

Assay [2] deals with T2, Gastric triacylglycerol lipase (Rattus norvegicus) (UniProt P04634).
T2 sequence (whole entry): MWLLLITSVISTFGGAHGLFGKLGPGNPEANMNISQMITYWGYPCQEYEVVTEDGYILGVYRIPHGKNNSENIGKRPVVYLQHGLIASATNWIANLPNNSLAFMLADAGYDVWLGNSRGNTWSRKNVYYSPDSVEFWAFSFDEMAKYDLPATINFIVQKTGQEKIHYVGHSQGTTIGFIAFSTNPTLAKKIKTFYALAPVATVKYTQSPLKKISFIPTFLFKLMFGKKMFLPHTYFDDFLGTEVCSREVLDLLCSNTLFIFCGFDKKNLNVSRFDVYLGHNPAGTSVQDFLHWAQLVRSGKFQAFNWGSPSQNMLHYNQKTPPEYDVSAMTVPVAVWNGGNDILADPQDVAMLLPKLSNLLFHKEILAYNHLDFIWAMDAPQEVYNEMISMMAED
Description: Inhibition of rat lingual lipase preincubated for 1 hr at 25 degreeC. Put shortly: (§2)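 Enzyme pre-incubated with inhibitor (DMSO stock) at fixed molar excess for 1 h at 25 °C without substrate: hCEH x_I=4 (1 mM NaTDC assay), RLL and DGL x_I=20 with 4 mM NaTDC, GPLRP2 x_I=2 with 2 mM NaTDC. Residual activity sampled at intervals by pH-stat on tributyrin emulsion at 37 °C; t1/2 taken at 50% residual activity. DMSO-only controls; at least triplicate.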

The target in assay [3] is T3, Pancreatic lipase-related protein 2 (Cavia porcellus) (UniProt P81139).
T3 sequence (whole entry): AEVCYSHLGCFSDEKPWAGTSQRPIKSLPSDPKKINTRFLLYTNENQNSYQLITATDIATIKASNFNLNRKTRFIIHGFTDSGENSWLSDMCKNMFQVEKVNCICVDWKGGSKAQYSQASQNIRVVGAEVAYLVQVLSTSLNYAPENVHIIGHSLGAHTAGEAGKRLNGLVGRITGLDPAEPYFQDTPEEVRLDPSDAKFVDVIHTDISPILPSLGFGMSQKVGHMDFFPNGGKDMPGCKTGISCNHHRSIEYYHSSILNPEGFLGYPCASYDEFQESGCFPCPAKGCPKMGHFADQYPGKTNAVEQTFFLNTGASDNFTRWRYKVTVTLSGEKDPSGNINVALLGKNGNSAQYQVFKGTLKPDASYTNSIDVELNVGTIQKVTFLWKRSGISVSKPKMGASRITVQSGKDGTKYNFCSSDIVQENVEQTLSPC
Description: Inhibition of recombinant guinea pig PL-RP2 expressed in Aspergillus oryzae assessed as residual activity by measuring half-inactivation time at 2:1 molar excess compound concentration preincubated for 1 hr at 25 degreeC. The gist of the method: as §2

The target in assay [4] is T4, Pancreatic triacylglycerol lipase (Homo sapiens) (UniProt P16233).
T4 sequence (whole entry): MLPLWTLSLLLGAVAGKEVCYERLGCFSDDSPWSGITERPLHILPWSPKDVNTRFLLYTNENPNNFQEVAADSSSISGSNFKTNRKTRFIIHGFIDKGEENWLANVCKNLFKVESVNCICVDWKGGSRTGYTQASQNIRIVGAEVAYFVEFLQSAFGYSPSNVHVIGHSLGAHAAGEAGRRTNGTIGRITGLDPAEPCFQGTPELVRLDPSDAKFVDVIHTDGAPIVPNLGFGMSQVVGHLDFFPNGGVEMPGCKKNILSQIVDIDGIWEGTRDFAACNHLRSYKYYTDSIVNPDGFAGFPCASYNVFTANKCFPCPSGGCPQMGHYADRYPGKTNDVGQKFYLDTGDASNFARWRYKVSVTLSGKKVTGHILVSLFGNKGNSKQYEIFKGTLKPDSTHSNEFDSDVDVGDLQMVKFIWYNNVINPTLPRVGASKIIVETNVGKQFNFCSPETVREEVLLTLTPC
Description: Inhibition of human pancreatic lipase at 400:1 molar excess compound concentration preincubated for 30 mins at 25 degreeC relative to control. The gist of the method:
as §1

In assay [5] the target is T5, Gastric triacylglycerol lipase (Canis lupus familiaris) (UniProt P80035).
T5 sequence (whole entry): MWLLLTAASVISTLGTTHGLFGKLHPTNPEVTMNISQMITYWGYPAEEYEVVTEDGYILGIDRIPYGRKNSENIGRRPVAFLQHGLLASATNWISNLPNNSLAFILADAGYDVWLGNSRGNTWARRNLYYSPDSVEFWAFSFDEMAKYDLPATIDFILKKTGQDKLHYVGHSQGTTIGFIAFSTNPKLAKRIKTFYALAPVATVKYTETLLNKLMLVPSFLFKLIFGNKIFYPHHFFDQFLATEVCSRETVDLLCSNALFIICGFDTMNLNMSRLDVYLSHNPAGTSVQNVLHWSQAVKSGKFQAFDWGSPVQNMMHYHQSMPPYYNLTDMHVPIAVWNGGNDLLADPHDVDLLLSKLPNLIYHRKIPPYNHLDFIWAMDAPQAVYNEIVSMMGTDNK
Description: Inhibition of recombinant dog gastric lipase assessed as residual activity by measuring half-inactivation time at 20:1 molar excess compound concentration preincubated for 1 hr at 25 degreeC. The gist of the method: as §2

Assay [6] deals with T3, Pancreatic lipase-related protein 2 (Cavia porcellus). Description: Inhibition of recombinant guinea pig PL-RP2 expressed in Aspergillus oryzae preincubated for 1 hr at 25 degreeC.
For the next assay, the species on record is Homo sapiens. Description: Inhibition of human pancreatic carboxylesterase preincubated for 1 hr at 25 degreeC.
The next assay has as its system Rattus norvegicus. Description: Inhibition of lipolysis in mesenteric lymph duct-cannulated Wistar rat model assessed as initial velocity of fatty acid output at 5.3 mg/kg supplemented with olive oil emulsion and measured after 24 hrs (reference value: 12.3 +/- 0.46 mg/ml/h). Format: functional.
Assay [7] has as its target T4, Pancreatic triacylglycerol lipase (Homo sapiens). Description: Inhibition of human pancreatic lipase preincubated for 30 mins at 25 degreeC. Put shortly: as §1

`CCCCCCCCCCC[C@@H](C[C@@H]1OC(=O)[C@H]1CCCCCC)OC(=O)[C@@H](CC(C)C)NC=O`: the XI50 worked out at 1.35 molar excess in assay [1]; 0.7 molar excess in assay [2]; 0.53 molar excess in assay [6]; 0.78 molar excess in the assay filed under Homo sapiens; 11.1 molar excess in assay [7]. Also, the T1/2 in assay [3] was 24 s; in assay [5], 35.4 s. For the same molecule, in assay [4], the inhibition turned out to be 91.5%. The V0 with Rattus norvegicus came out at 4.4 mg/mL/h.

Regarding `O=c1oc(OCCOCc2ccccc2)nn1-c1cccc(Oc2ccccc2)c1`, the XI50 in assay [1] was above 400 molar excess; in assay [2], 1.43 molar excess; in assay [6] it was 0.64 molar excess; in the assay listed under Homo sapiens, 1.42 molar excess; in [7], above 400 molar excess. In addition, the T1/2 was found to be 31.2 s in [3] and 101 s in assay [5]. In assay [4], this molecule gave an inhibition of 19.3%. The V0 with Rattus norvegicus was determined as 9.8 mg/mL/h.
